This note sets out measurements from ChEMBL document CHEMBL1136633, “Synthesis and thrombolytic activity of fibrinogen fragment related cyclopeptides” (Bioorg Med Chem Lett, 2003).

The nature of data set [1]: In vitro stability to pepsin promoting hydrolysis after 2 hr incubation time. The following applies: read-out: Degradation. The class given is ADME. In a few lines: (§1)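 Test compound (10 mg) dissolved in 1 mL phosphate buffer pH 8, then 0.5 mg pepsin or trypsin added. Mixture held at 37 °C. Remaining compound was measured hourly by HPLC using 25% CH₃OH in water with 0.1% CF₃COOH, and percent degradation was derived.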

For data set [2], the system named is Rattus norvegicus. Briefly: In vivo thrombolytic activity at a dose of 20.0 mg in male rat. It counts as functional. In short, it runs like this: (§2)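 Rat arterial-venous shunt. Arterial blood (1.0 mL) from the right carotid was collected onto a stainless steel helix for 15 min to form a thrombus, which was weighed. The helix was placed in a heparin-filled (50 IU/mL in NS) polyethylene shunt to the left jugular vein. Heparin was injected, then compound. Blood circulated 90 min and the helix was reweighed. Readout was thrombus mass reduction; N=8, NS vehicle, ANOVA.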

Data set [3] in a line: In vitro stability to pepsin promoting hydrolysis after 1 hr incubation time. It counts as ADME. The following applies: read-out: Degradation. In a few lines:
as §1

A short description of data set [4]: In vitro stability to pepsin promoting hydrolysis after 8 hr incubation time. The conditions noted are these: read-out: Degradation. It counts as ADME. In short, it runs like this:
as §1

A short description of data set [5]: In vitro stability to trypsin promoting hydrolysis after 1 hr incubation time. It counts as ADME. The following applies: read-out: Degradation. In short, it runs like this:
as §1

The nature of data set [6]: In vitro stability to trypsin promoting hydrolysis after 8 hr incubation time. The conditions noted are these: read-out: Degradation. It counts as ADME. In short, it runs like this: as §1
The nature of data set [7]: In vitro stability to trypsin promoting hydrolysis after 2 hr incubation time. The class given is ADME. The following applies: read-out: Degradation. In short, it runs like this:
as §1

The test system of data set [8] is Rattus norvegicus. Briefly: In vivo thrombolytic activity at a dose of 10.0 mg in male rat. The class given is functional. In a few lines: as §2
Data set [9] deals with Rattus norvegicus. The experiment in a line: In vivo thrombolytic activity at a dose of 5.0 mg in male rat. It counts as functional. In short, it runs like this: as §2
Data set [10] is described as follows: In vitro stability to pepsin promoting hydrolysis after 64h incubation time. The conditions noted are these: read-out: Degradation. It counts as ADME. In short, it runs like this: as §1
Data set [11] is described as follows: In vitro stability to pepsin promoting hydrolysis after 84 hr incubation time. The class given is ADME. The conditions noted are these: read-out: Degradation. In a few lines: as §1
Data set [12] is described as follows: In vitro stability to trypsin promoting hydrolysis after 64h incubation time. It counts as ADME. The conditions noted are these: read-out: Degradation. In a few lines: as §1
Data set [13] is described as follows: In vitro stability to trypsin promoting hydrolysis after 84 hr incubation time. The class given is ADME. The following applies: read-out: Degradation. In a few lines:
as §1

SMILES strings stand for the structures. Where a SMILES comes first, the peptide text is derived from it.

`C[C@H](NC(=O)[C@@H]1CCCN1C(=O)[C@H](CCCN=C(N)N)NC(=O)CN)C(=O)N[C@@H](CCCCN)C(=O)O` (H-GRPAK-OH): the metabolised at 2 h in data set [1] amounted to 75%; in data set [7] it was 77%. The Activity in the data set on Rattus norvegicus [2] worked out at 16.81 mg; in the data set with Rattus norvegicus [8], 13.17 mg; in the data set with Rattus norvegicus [9], 9.31 mg. Moreover, the results for the metabolised at 1 h in data set [3] and in [5] were 56% and 25%, respectively. The metabolised at 8 h in data set [4] is 93%; in data set [6], 98%.
As for `C[C@@H]1NC(=O)[C@@H](CCCN=C(N)N)NC(=O)[C@@H]2CCCN2C(=O)[C@H](C)NC(=O)[C@@H](CCCCN)NC1=O`, the Activity with Rattus norvegicus [9] was found to be 10.62 mg.
As for `C[C@H](NC(=O)[C@@H]1CCCN1C(=O)[C@H](CCCN=C(N)N)NC(=O)[C@@H](N)CCCCN)C(=O)N[C@@H](CCCCN)C(=O)O` (H-KRPAK-OH), the metabolised at 2 h came to 80% in [1] and 70% in data set [7]. Further, the values for the metabolised at 1 h in data set [3] and in data set [5] were 50% and 30%, respectively. The values for the metabolised at 8 h in data set [4] and in data set [6] were 95% and 96%, respectively. In addition, the Activity with Rattus norvegicus [9] came out at 0.28 mg.
Consider `C[C@@H]1NC(=O)[C@@H](CCCCN)NC(=O)[C@H](CCC(N)=O)NC(=O)[C@@H](CCCN=C(N)N)NC(=O)[C@@H]2CCCN2C1=O`, for which the Activity in the data set with Rattus norvegicus [9] is reported as 9.68 mg.
As for `C[C@@H]1NC(=O)[C@H](CCCCN)NC(=O)[C@H](CCCCN)NC(=O)[C@H](CCCN=C(N)N)NC(=O)[C@@H]2CCCN2C1=O`, the metabolised at 64 h in data set [10] and in data set [12] was 0% in each case. For the same molecule, the metabolised at 84 h was determined as 30% in data set [11] and 35% in data set [13].
On to `C[C@H](NC(=O)[C@@H]1CCCN1C(=O)[C@H](CCCN=C(N)N)NC(=O)[C@@H](N)CCC(N)=O)C(=O)N[C@@H](CCCCN)C(=O)O` (H-QRPAK-OH), for which the metabolised at 2 h in data set [1] worked out at 78%; in data set [7], 72%. Also, the figures for the metabolised at 1 h in data set [3] and in data set [5] were 45% and 20%, respectively. Further, the metabolised at 8 h was 92% in [4] and 95% in data set [6]. In addition, the Activity in the data set with Rattus norvegicus [9] is 7.02 mg.
Regarding `C[C@@H]1NC(=O)[C@H](CCCCN)NC(=O)CNC(=O)[C@H](CCCN=C(N)N)NC(=O)[C@@H]2CCCN2C1=O`, the metabolised at 64 h in data set [10] and in [12] was 0% throughout. The metabolised at 84 h was 10% in [11] and 20% in [13].
As to `C[C@@H]1NC(=O)[C@@H](CCCCN)NC(=O)CNC(=O)[C@@H](CCCN=C(N)N)NC(=O)[C@@H]2CCCN2C1=O`, the figures for the Activity with Rattus norvegicus [2], in the data set on Rattus norvegicus [8] and in the data set with Rattus norvegicus [9] were 18.88 mg, 17.31 mg and 11.86 mg, respectively.
In the case of `C[C@@H]1NC(=O)[C@H](CCCCN)NC(=O)[C@H](CCC(N)=O)NC(=O)[C@H](CCCN=C(N)N)NC(=O)[C@@H]2CCCN2C1=O`, the metabolised at 64 h in [10] and in data set [12] was 0% each time. The metabolised at 84 h in [11] turned out to be 25%; in [13] it was 20%.
Turning to `C[C@H](N)C(=O)N[C@@H](CCCN=C(N)N)C(=O)N1CCC[C@H]1C(=O)N[C@@H](C)C(=O)N[C@@H](CCCCN)C(=O)O` (H-ARPAK-OH), the metabolised at 2 h in [1] amounted to 50%; in [7], 95%. The metabolised at 1 h in [3] stood at 10%; in [5], 79%. Moreover, the metabolised at 8 h was determined as 98% in data set [4] and 99% in data set [6]. For the same molecule, the Activity in the data set on Rattus norvegicus [9] was determined as 6.07 mg.
On to `C[C@@H]1NC(=O)[C@H](CCCN=C(N)N)NC(=O)[C@@H]2CCCN2C(=O)[C@H](C)NC(=O)[C@H](CCCCN)NC1=O`, for which the metabolised at 64 h in data set [10] and in data set [12] was 0% throughout. Further, the metabolised at 84 h worked out at 40% in [11] and 38% in data set [13].
The molecule `C[C@@H]1NC(=O)[C@@H](CCCCN)NC(=O)[C@H](CCCCN)NC(=O)[C@@H](CCCN=C(N)N)NC(=O)[C@@H]2CCCN2C1=O` came in with an Activity in the data set on Rattus norvegicus [9] of 6.13 mg.
